Measurements taken from ChEMBL document CHEMBL1142436, “Design and synthesis of 4-substituted indolo[3,2-e][1,2,3]triazolo[1,5-a]pyrimidine derivatives with antitumor activity” (2008).

Legend:
Assay type in all cases: functional
[1] = Growth inhibition of human HS578T cells after 48 hrs; settings: Hs-578T
In short: (§1)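 NCI ~60-line screen. Cells were grown in RPMI 1640 with 5% FBS and 2 mM L-glutamine and plated at 5000–40000 cells/well. After a 24 h preincubation, five drug concentrations from DMSO stocks were added for 48 h at 37 °C. Cells were TCA-fixed, stained with SRB and read at 515 nm. GI50 was taken from time-zero and control absorbances and reported as pGI50.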

SK-MEL-2 = assay: Growth inhibition of human SK-MEL2 cells after 48 hrs; settings: SK-MEL-2, 48 h; in short: as §1
TK-10 = assay: Growth inhibition of human TK10 cells after 48 hrs; settings: TK-10, 48 h
In short: (§2)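 NCI 60-line screen: cells in RPMI 1640 with 5% FBS and 2 mM L-glutamine, plated at 5000–40000 cells/well, grown 24 h (37 °C, 5% CO₂), then exposed to five 10-fold or ½-log dilutions (DMSO stock) for 48 h. Fixed with TCA (final 10% for adherent cells, 16% for suspension cells), then SRB stained with absorbance at 515 nm. GI50 from percentage growth relative to time-zero and control wells.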

HOP-62 = assay: Growth inhibition of human HOP62 cells after 48 hrs; settings: HOP-62, 48 h; in short: as §1
HT-29 = assay: Growth inhibition of human HT29 cells after 48 hrs; settings: HT-29, 48 h; in short: as §1
UACC-257 = assay: Growth inhibition of human UACC257 cells after 48 hrs; settings: UACC-257, 48 h; in short: as §2
UACC-62 = assay: Growth inhibition of human UACC62 cells after 48 hrs; settings: UACC-62, 48 h; in short: as §2
PC-3 = assay: Growth inhibition of human PC3 cells after 48 hrs; settings: PC-3, 48 h; in short: as §1
HCT-116 = assay: Growth inhibition of human HCT116 cells after 48 hrs; settings: HCT-116, 48 h; in short: as §1
ACHN = assay: Growth inhibition of human ACHN cells after 48 hrs; in short: as §1
SF-268 = assay: Growth inhibition of human SF268 cells after 48 hrs; settings: SF-268, 48 h; in short: as §1
SF-539 = assay: Growth inhibition of human SF539 cells after 48 hrs; settings: SF-539, 48 h; in short: as §1
COLO 205 = assay: Growth inhibition of human COLO205 cells after 48 hrs; settings: COLO 205, 48 h; in short: as §1
NCI-H322M = assay: Growth inhibition of human NCI-H322M cells after 48 hrs; in short: as §1
A549 = assay: Growth inhibition of human A549 cells after 48 hrs; settings: A549, 48 h; in short: as §1
RXF 393 = assay: Growth inhibition of human RXF393 cells after 48 hrs; settings: RXF 393, 48 h; in short: as §1
786-0 = assay: Growth inhibition of human 786-0 cells after 48 hrs; settings: 786-0, 48 h; in short: as §1
KM12 = assay: Growth inhibition of human KM12 cells after 48 hrs; settings: KM12, 48 h; in short: as §1
SNB-19 = assay: Growth inhibition of human SNB19 cells after 48 hrs; settings: SNB-19, 48 h; in short: as §2
SK-MEL-28 = assay: Growth inhibition of human SK-MEL28 cells after 48 hrs; settings: SK-MEL-28, 48 h; in short: as §1
SF-295 = assay: Growth inhibition of human SF295 cells after 48 hrs; settings: SF-295, 48 h; in short: as §1
CCRF-CEM = assay: Growth inhibition of human CCRF-CEM cells after 48 hrs; in short: as §1
RPMI-8226 = assay: Growth inhibition of human RPMI8226 cells after 48 hrs; settings: RPMI-8226, 48 h; in short: as §1
UO-31 = assay: Growth inhibition of human UO31 cells after 48 hrs; settings: UO-31, 48 h; in short: as §2
NCI/ADR-RES = assay: Growth inhibition of human NCI/ADR-RES cells after 48 hrs; in short: as §1
NCI-H460 = assay: Growth inhibition of human NCI-H460 cells after 48 hrs; settings: NCI-H460, 48 h; in short: as §1
EKVX = assay: Growth inhibition of human EKVX cells after 48 hrs; in short: as §1
MOLT-4 = assay: Growth inhibition of human MOLT4 cells after 48 hrs; settings: MOLT-4, 48 h; in short: as §1
NCI-H226 = assay: Growth inhibition of human NCI-H226 cells after 48 hrs; settings: NCI-H226, 48 h; in short: as §1
SN12C = assay: Growth inhibition of human SN12C cells after 48 hrs; in short: as §2
OVCAR-8 = assay: Growth inhibition of human OVCAR8 cells after 48 hrs; settings: OVCAR-8, 48 h; in short: as §1
HOP-92 = assay: Growth inhibition of human HOP92 cells after 48 hrs; settings: HOP-92, 48 h; in short: as §1
MDA-MB-435 = assay: Growth inhibition of human MDA-MB435 cells after 48 hrs; settings: MDA-MB-435, 48 h; in short: as §1
[2] = read-out: Log LC50 (the source's name) (converted)

For `CCOC(=O)CNC(=O)CCCn1c(=O)c2c3ccccc3n(C)c2n2nnc(-c3ccccc3)c12`, the GI50 [1] was 4.47 µM, the LC50 (50% lethal concentration) [1] was greater than 50.1 µM and the TGI ([1]; read-out: pTGI (converted)) was greater than 50.1 µM. The GI50 (SK-MEL-2) was 9.55 µM, the LC50 (SK-MEL-2) was greater than 50.1 µM and the TGI (SK-MEL-2; read-out: pTGI (converted)) was 28.8 µM. It also gave a GI50 (TK-10) of 8.71 µM, an LC50 (TK-10) greater than 50.1 µM and a TGI (TK-10; read-out: pTGI (converted)) of 20.9 µM. For the same molecule, the GI50 (HOP-62) was 5.89 µM, the LC50 (HOP-62) was greater than 50.1 µM and the TGI (HOP-62; read-out: pTGI (converted)) was 17.8 µM. It also gave a GI50 (HT-29) greater than 50.1 µM, an LC50 (concentration killing 50% of cells) (HT-29) greater than 50.1 µM and a TGI (HT-29; read-out: pTGI (converted)) greater than 50.1 µM. It also gave a GI50 (UACC-257) greater than 50.1 µM, an LC50 (UACC-257) greater than 50.1 µM and a TGI (UACC-257; read-out: pTGI (converted)) greater than 50.1 µM. The GI50 (UACC-62) was 7.24 µM, the LC50 (UACC-62) was greater than 50.1 µM and the TGI (UACC-62; read-out: pTGI (converted)) was 21.9 µM. For the same molecule, the GI50 (PC-3) was 8.51 µM, the LC50 (PC-3) was greater than 50.1 µM and the TGI (PC-3; read-out: pTGI (converted)) was greater than 50.1 µM. It also gave a GI50 (HCT-116) of 9.12 µM, an LC50 (HCT-116) greater than 50.1 µM and a TGI (HCT-116; read-out: pTGI (converted)) of 27.5 µM. The GI50 (ACHN) was 9.33 µM, the LC50 (ACHN) was greater than 50.1 µM and the TGI (ACHN; read-out: pTGI (converted)) was 33.9 µM. The GI50 (SF-268) was 14.1 µM, the CC50 (SF-268; [2]) was greater than 50.1 µM and the TGI (SF-268; read-out: pTGI (converted)) was greater than 50.1 µM. It also gave a GI50 (SF-539) of 4.27 µM, an LC50 (concentration killing 50% of cells) (SF-539) of 28.8 µM and a TGI (SF-539; read-out: pTGI (converted)) of 11.7 µM. It also gave a GI50 (COLO 205) greater than 50.1 µM, an LC50 (COLO 205) greater than 50.1 µM and a TGI (COLO 205; read-out: pTGI (converted)) greater than 50.1 µM. For the same molecule, the GI50 (NCI-H322M) was greater than 50.1 µM, the LC50 (NCI-H322M) was greater than 50.1 µM and the TGI (NCI-H322M; read-out: pTGI (converted)) was greater than 50.1 µM. For the same molecule, the GI50 (A549) was 33.1 µM, the CC50 (A549; [2]) was greater than 50.1 µM and the TGI (A549; read-out: pTGI (converted)) was greater than 50.1 µM. The GI50 (RXF 393) was 1.32 µM, the LC50 (RXF 393) was 22.4 µM and the TGI (RXF 393; read-out: pTGI (converted)) was 4.37 µM. It also gave a GI50 (786-0) of 5.13 µM, an LC50 (786-0) greater than 50.1 µM and a TGI (786-0; read-out: pTGI (converted)) of 17.4 µM. For the same molecule, the GI50 (KM12) was greater than 50.1 µM, the LC50 (KM12) was greater than 50.1 µM and the TGI (KM12; read-out: pTGI (converted)) was greater than 50.1 µM. It also gave an LC50 (SNB-19) of 17 µM, a GI50 (SK-MEL-28) greater than 50.1 µM and an LC50 (SK-MEL-28) greater than 50.1 µM. It also gave a TGI (SK-MEL-28; read-out: pTGI (converted)) greater than 50.1 µM, a GI50 (SF-295) of 4.79 µM and an LC50 (SF-295) greater than 50.1 µM. For the same molecule, the TGI (SF-295; read-out: pTGI (converted)) was 17.4 µM, the GI50 (CCRF-CEM) was 26.3 µM and the LC50 (CCRF-CEM) was greater than 50.1 µM. The TGI (CCRF-CEM; read-out: pTGI (converted)) was greater than 50.1 µM, the GI50 (RPMI-8226) was 10.7 µM and the LC50 (RPMI-8226) was greater than 50.1 µM. It also gave a TGI (RPMI-8226; read-out: pTGI (converted)) of 33.9 µM, a GI50 (UO-31) of 47.9 µM and an LC50 (UO-31) greater than 50.1 µM. The TGI (UO-31; read-out: pTGI (converted)) was greater than 50.1 µM, the GI50 (NCI/ADR-RES) was greater than 50.1 µM and the LC50 (concentration killing 50% of cells) (NCI/ADR-RES) was greater than 50.1 µM. It also gave a TGI (NCI/ADR-RES; read-out: pTGI (converted)) greater than 50.1 µM, a GI50 (NCI-H460) greater than 50.1 µM and an LC50 (NCI-H460) greater than 50.1 µM. For the same molecule, the TGI (NCI-H460; read-out: pTGI (converted)) was greater than 50.1 µM, the GI50 (EKVX) was greater than 50.1 µM and the LC50 (EKVX) was greater than 50.1 µM. The TGI (EKVX; read-out: pTGI (converted)) was 20.4 µM, the GI50 (MOLT-4) was greater than 50.1 µM and the LC50 (MOLT-4) was greater than 50.1 µM. For the same molecule, the TGI (MOLT-4; read-out: pTGI (converted)) was greater than 50.1 µM, the GI50 (NCI-H226) was 25.1 µM and the CC50 (NCI-H226; [2]) was greater than 50.1 µM. It also gave a TGI (NCI-H226; read-out: pTGI) greater than 50.1 µM, a GI50 (SN12C) greater than 50.1 µM and an LC50 (SN12C) greater than 50.1 µM. It also gave a TGI (SN12C; read-out: pTGI (converted)) greater than 50.1 µM, a GI50 (OVCAR-8) of 25.1 µM and an LC50 (OVCAR-8) greater than 50.1 µM. It also gave a TGI (OVCAR-8; read-out: pTGI (converted)) greater than 50.1 µM, a GI50 (HOP-92) greater than 50.1 µM and an LC50 (HOP-92) of 3.63 µM. It also gave a TGI (HOP-92; read-out: pTGI (converted)) of 14.8 µM, a GI50 (MDA-MB-435) greater than 50.1 µM and an LC50 (MDA-MB-435) of 39.8 µM. For the same molecule, the TGI (MDA-MB-435; read-out: pTGI (converted)) was 20 µM.
